Assay results as given in ChEMBL document CHEMBL3585329, “Cafestol-Type Diterpenoids from the Twigs of Tricalysia fruticosa with Potential Anti-inflammatory Activity” (J Nat Prod, 2015).
Activity calls are given as the source filed them. No cut-off for these calls is given here.

Columns and labels:
[1] = test system: RAW264.7; assay: Inhibition of LPS-induced NO release in mouse RAW264.7 cells after 24 hrs by Griess reaction; type: functional, cell-based; settings: RAW264.7, 24 h
Summary of the method: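 RAW 264.7 cells (10% heat-inactivated FBS, 3.0 mM glutamine, 37 °C, 5% CO2) seeded at 2 × 10^4 cells/mL. DMSO-solubilized compounds added 1 h before LPS. Supernatant nitrite measured by Griess reagent (0.1% naphthylethylene diamine, 1.0% sulfanilamide in 2.5% phosphoric acid), 10 min at room temperature, A550. NO quantified against a sodium nitrite standard curve. Positive control: N-monomethyl-L-arginine.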

[2] = Cytotoxicity against mouse RAW264.7 cells assessed as cell survival up to 100 uM; type: cell-based; settings: read-out: Survival
Summary of the method: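 RAW 264.7 macrophages were grown with 3.0 mM glutamine, penicillin and streptomycin (100 U/mL each), and 10% heat-inactivated FBS at 37 °C in humidified 5% CO2. Cell survival was examined after exposure to each isolate at concentrations up to 100 μM.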

[3] = target: MAP kinase p38 (Mus musculus) (UniProt P47811+O08911+Q9WUI1+Q9Z1B7); assay: Inhibition of LPS-stimulated p38 phosphorylation in mouse RAW264.7 cells by Western blotting analysis; type: cell-based
Summary of the method: (§1)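 Macrophages seeded at 1 × 10^6 cells/well, pretreated 1 h with 2.5, 5.0 or 10.0 μM test agent (DMSO), then stimulated with LPS 1 μg/mL. Dexamethasone 1.0 μM served as positive control. Lysis in ice-cold RIPA with 0.1% PMSF, 12000g for 20 min. SDS-PAGE, PVDF transfer, 5% skim-milk block, primary antibody overnight at 4 °C, HRP secondary (1:12 000) 1.5 h at RT, ECL detection. Means ± SD.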

[4] = target: Transcription factor p65 (Mus musculus) (UniProt Q04207); assay: Inhibition of NFkappaBp65 activation in LPS-induced mouse RAW264.7 cells at 2.5 to 10 uM by Western blotting analysis; type: cell-based; summary of the method: as §1
Transcription factor p65 (Mus musculus), sequence (Q04207 whole entry): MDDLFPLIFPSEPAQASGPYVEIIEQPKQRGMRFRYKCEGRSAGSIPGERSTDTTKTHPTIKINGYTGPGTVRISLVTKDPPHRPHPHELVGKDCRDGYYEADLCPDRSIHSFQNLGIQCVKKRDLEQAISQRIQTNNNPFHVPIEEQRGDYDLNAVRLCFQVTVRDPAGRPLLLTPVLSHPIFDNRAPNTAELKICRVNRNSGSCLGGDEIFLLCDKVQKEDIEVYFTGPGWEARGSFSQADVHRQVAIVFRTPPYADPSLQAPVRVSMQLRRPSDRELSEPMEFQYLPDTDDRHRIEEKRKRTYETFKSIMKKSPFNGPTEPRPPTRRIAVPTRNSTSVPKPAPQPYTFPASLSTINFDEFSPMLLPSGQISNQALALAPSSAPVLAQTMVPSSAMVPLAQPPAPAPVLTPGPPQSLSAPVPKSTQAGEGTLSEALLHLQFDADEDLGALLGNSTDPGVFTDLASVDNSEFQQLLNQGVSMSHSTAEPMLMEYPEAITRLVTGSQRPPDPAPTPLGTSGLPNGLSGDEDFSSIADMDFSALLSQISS

[5] = test system: RAW264.7; assay: Suppression of LPS-induced TNFalpha protein expression in mouse RAW264.7 cells by ELISA; type: functional, cell-based
Summary of the method: (§2)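 RAW 264.7 cells seeded at 4 × 10^5 cells/well and exposed to LPS with or without 2.5, 5.0 or 10.0 μM test agent (DMSO stock diluted in DMEM, added 1 h before LPS) for 18 h. Cytokine in cell-free supernatant measured by mouse ELISA kit per manufacturer's protocol. Means ± SD.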

[6] = test system: RAW264.7; assay: Suppression of LPS-induced IL6 protein expression in mouse RAW264.7 cells by ELISA; type: functional, cell-based; summary of the method: as §2
[7] = test system: RAW264.7; assay: Suppression of LPS-induced iNOS protein expression in mouse RAW264.7 cells by Western blotting analysis; type: functional, cell-based; summary of the method: as §1
[8] = test system: RAW264.7; assay: Inhibition of LPS-stimulated JNK phosphorylation in mouse RAW264.7 cells by Western blotting analysis; type: cell-based; summary of the method: as §1
[9] = test system: RAW264.7; assay: Inhibition of LPS-stimulated ERK phosphorylation in mouse RAW264.7 cells by Western blotting analysis; type: cell-based; summary of the method: as §1
[10] = target: NF-kappa-B inhibitor alpha (Mus musculus) (UniProt Q9Z1E3); assay: Inhibition of IkappaB alpha phosphorylation in LPS-induced mouse RAW264.7 cells by Western blotting analysis
NF-kappa-B inhibitor alpha (Mus musculus), sequence (Q9Z1E3 whole entry, looked up): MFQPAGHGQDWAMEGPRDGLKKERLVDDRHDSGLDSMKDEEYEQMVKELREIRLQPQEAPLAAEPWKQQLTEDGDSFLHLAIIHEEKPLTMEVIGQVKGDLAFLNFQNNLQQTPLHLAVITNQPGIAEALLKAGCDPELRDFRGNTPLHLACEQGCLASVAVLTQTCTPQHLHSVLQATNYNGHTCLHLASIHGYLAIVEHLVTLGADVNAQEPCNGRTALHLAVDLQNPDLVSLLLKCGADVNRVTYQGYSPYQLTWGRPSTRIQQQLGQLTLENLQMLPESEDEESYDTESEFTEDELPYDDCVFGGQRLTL

SMILES	IC50 [1] [µM]	viability [2] [%]	also measured
CC(=O)OC[C@]1(O)[C@@H]2CC[C@H]3[C@]4(C)CC[C@@]5(O)OC(=O)C=C5[C@H]4CC[C@]3(C2)[C@H]1O	> 100	> 90	
C[C@@]12C=CC(=O)C[C@H]1CC[C@]13C[C@](O)(CO)[C@@](O)(CC[C@H]12)C3	27.1	> 90	
C[C@@]12CC=C3OC(=O)C=C3[C@H]1CC[C@@]13C[C@@H](CC[C@H]12)[C@@](O)(CO)C3	> 100	> 90	
C[C@@]12[C@H](O)C=C3OC(=O)C=C3[C@H]1CC[C@@]13C[C@@H](CC[C@H]12)[C@@](O)(CO)C3	> 100	> 90	
C[C@@]12CC[C@@]3(O)OC(=O)C=C3[C@H]1CC[C@]13C[C@](O)(CO)[C@@](O)(CC[C@H]12)C3	> 100	> 90	
C[C@@]12CC[C@@]3(O)OC(=O)C=C3[C@H]1CC[C@@]13C[C@H](CC[C@H]12)[C@@](O)(CO)C3	> 100	> 90	
CO[C@@H]1C[C@@]2(CC[C@@]3(C)[C@@H]4CC[C@@H]5C[C@@]4(CC[C@H]23)C[C@]5(O)CO)C(=O)O1	> 100	> 90	
CNC(=N)NCCC[C@H](N)C(=O)O [TILARGININE]	40.5		
C[C@@]12CC(=O)c3occc3[C@H]1CC[C@]13C[C@](O)(CO)[C@@](O)(CC[C@H]12)C3	> 100	> 90	
C[C@@]12CC=C3OC(=O)C=C3[C@H]1CC[C@@]13C[C@@H](CC[C@@H]21)[C@@](O)(CO)[C@@H]3O	> 100	> 90	
C[C@@]12CC[C@@]3(O)OC(=O)C=C3[C@H]1CC[C@@]13C[C@H](CC[C@@H]21)[C@@](O)(CO)[C@@H]3O	> 100	> 90	
C[C@@]12CC[C@H]3OC(=O)C=C3[C@H]1CC[C@@]13C[C@H](CC[C@]12O)[C@@](O)(CO)C3	> 100	> 90	
CCOC(=O)/C=C1\C(=O)C=C[C@]2(C)[C@@H]1CC[C@]13C[C@](O)(CO)[C@@](O)(CC[C@H]12)C3	6.6	> 90	inhibition [3]: Active; inhibition [4]: Active; inhibition [5]: Dose-dependent effect; inhibition [6]: Dose-dependent effect; inhibition [7]: Dose-dependent effect; inhibition [8]: Active; inhibition [9]: Active; inhibition [10]: Active
C[C@@]12CC[C@H]3OC(=O)C=C3[C@H]1CC[C@@]13C[C@@H](CC[C@H]12)[C@@](O)(CO)C3	> 100	> 90	
